# Laboratory results reported in ChEMBL document CHEMBL1153954, “Promiscuous aggregate-based inhibitors promote enzyme unfolding” (J Med Chem, 2009).
# The source made the active and inactive calls. No cut-off for these calls is given here.
# Key:
# [1] = target: AmpC (Escherichia coli) (UniProt Q83TT7); experiment: Inhibition of Escherichia coli AmpC assessed as induction of protein unfolding measured by trypsin mediated degradation of compound-AmpC enzyme complex at 100 uM after 4 hrs by gel electrophoresis
# Summary of the method: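 AmpC (0.5 μM) was preincubated 5 min with or without 100 μM aggregator in 50 mM KPi, pH 7.0, 1% DMSO final. Trypsin (0.01 or 0.025 mg/mL) was then added, and digestion ran at room temperature for 0, 15, 30 min, 1 h or 4 h. Samples were boiled in DTT-containing loading buffer and the AmpC band was followed by SDS-PAGE.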
# [2] = target: AmpC (Escherichia coli) (UniProt Q83TT7); experiment: Inhibition of Escherichia coli AmpC assessed as induction of protein unfolding measured by trypsin mediated degradation of compound-AmpC enzyme complex at 250 uM after 15 mins by gel electrophoresis
# Summary of the method: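 AmpC β-lactamase (0.5 μM) in 50 mM KPi, pH 7.0, with or without aggregator at 250 μM (1% DMSO final). Trypsin (0.01 or 0.025 mg/mL) added after 5 min. Digestion ran at room temperature for 0 min to 4 h. Samples were boiled 2 min in DTT-containing loading buffer, run on SDS-PAGE, and the β-lactamase band was scored against compound-free enzyme.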
# Chain of AmpC (Escherichia coli) (Q83TT7 as listed by the source): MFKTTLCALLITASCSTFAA
Activity [1],Activity [2],SMILES
Active,,CCCCCCNC(=O)Nc1ccc(S(=O)(=O)Nc2ccc(CCNC[C@H](O)COc3ccc(O)cc3)cc2)cc1
,Active,Nc1c(/N=N/c2ccc(-c3ccc(/N=N/c4cc(S(=O)(=O)O)c5ccccc5c4N)cc3)cc2)cc(S(=O)(=O)O)c2ccccc12
